Test results taken from PMC12219203 (Nature Communications, 2025).

How the values were obtained:
NOD2 = experiment: HEK-Blue NOD2 SEAP reporter assay; format: cell-based, human; settings: MDP, M-AE 200 nM; GM, M 20 μM; 18 h
How it was run: (§1)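 HEK-Blue hNod1 or hNod2 cells were seeded at 50,000 cells/well in DMEM/10% FBS without selection antibiotics and stimulated at once for 18 h (n = 3). Supernatant was mixed 1:4 with Quanti-Blue and incubated 6 h at 37 °C, and absorbance was read at 620 nm. Values were blanked against water-treated wells, and the respective parental Null cell readouts were subtracted.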

NOD1 = NOD1 (Homo sapiens, UniProt Q9Y239); experiment: HEK-Blue NOD1 SEAP reporter assay; format: cell-based; settings: GM, M 20 μM; 18 h
How it was run: as §1

[1] = test system: murine bone marrow-derived dendritic cells (cDC2); experiment: CD80/86 surface expression in cDC2s of BMDCs; format: cell-based, mouse; settings: 50, 100, 200 μM, 18 h
How it was run: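 Bone marrow from femur and tibia of C57BL/6J female mice was red-cell-lysed and plated at 2,000,000 cells/mL in medium with FLT3 ligand-containing supernatant, with feeding on days 3 and 6. DCs were reseeded at 2,000,000 cells/well and stimulated 18 h. Cells were Fc-blocked, stained with anti-CD80, anti-CD86 and live/dead dye, and analysed by flow cytometry as MFI in gated cDC2s.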

[2] = test system: IRF signaling in RAW-Dual WT cells; experiment: RAW-Dual WT IRF reporter; format: cell-based, mouse; settings: 24 h
[3] = test system: IRF signaling in RAW-Dual Tlr4-/- cells; experiment: RAW-Dual Tlr4-/- IRF reporter; format: cell-based, mouse; settings: 24 h
How it was run: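 RAW-Dual Tlr4-/- cells were seeded at 100,000 cells/well without selection antibiotics, 24 h before a 24 h exposure to test compounds. IRF-driven secreted luciferase was measured by mixing 20 µL supernatant with 50 µL Quanti-Luc 4 and reading luminescence immediately.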

[4] = target: recombinant mTLR4 protein (Mus musculus, UniProt Q9QUK6); experiment: mTLR4 pulldown by immobilized GM-agarose beads; format: binding; settings: pre-incubation of mTLR4 with excess GM
How it was run: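 An azide-tagged test-compound probe (2.5 mM) was clicked onto alkyne agarose beads (1.2 mM ascorbate, 0.5 mM CuSO4, 0.5 mM THPTA, 4 °C, 3 h); control beads lacked probe. Beads were incubated overnight at 4 °C in water with recombinant mouse TLR4(26-638)-His6 (100 or 50 ng), optionally pre-incubated with free competitor. Flow-through, wash and boiled eluate were analysed by Coomassie-stained SDS-PAGE.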

mTLR4/mMD2 (wt / F119A) = mTLR4/mMD2 (wt / F119A) (Mus musculus, UniProt Q9JHF9+Q9QUK6, F119A); experiment: NF-κB SEAP in HEK-Blue Null1, mTLR4 wt / mMD2 F119A; format: cell-based; settings: GM 0.4, 0.2 mM, 24 h
How it was run: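 Site-directed mTLR4 or mMD2 variants were made by mutagenesis. HEK-Blue Null1 cells were co-transfected 16 h with 500 ng mTLR4 and mMD2-Myc plasmids (1:1) by lipofection; mock cells got water/Lipofectamine. After a medium change, cells were treated 24 h. Supernatant SEAP was measured with Quanti-Blue (37 °C, 6 h, A620), normalized to H2O-treated cells; mean ± s.e.m., n = 3.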

mTLR4/mMD2 (wt / F126A) = mTLR4/mMD2 (wt / F126A) (Mus musculus, UniProt Q9JHF9+Q9QUK6, F126A); experiment: NF-κB SEAP in HEK-Blue Null1, mTLR4 wt / mMD2 F126A; format: cell-based; settings: GM 0.4, 0.2 mM; LPS 100 ng/mL; 24 h
How it was run: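 Point mutants of mTLR4 or mMD2 were made by site-directed mutagenesis. HEK-Blue Null1 cells were co-transfected by lipofection for 16 h with 500 ng total of mTLR4 and Myc-tagged mMD2 plasmids (1:1); mock wells received lipofection reagent only. After a medium change the next day, cells were treated for 24 h. NF-κB SEAP was measured and normalised to water-treated samples; data are mean ± s.e.m., n = 3.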

mTLR2 = mTLR2 (Mus musculus, UniProt Q9QUN7); experiment: HEK-Blue mTLR2 SEAP reporter assay; format: cell-based; settings: GM 2, 1, 0.5 mM, 24 h, n = 6
How it was run: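 HEK-Blue mTLR2 cells were seeded at 50,000 cells/well in complete DMEM. After 6 h the medium was changed to serum-free DMEM and test compound was added for 24 h. Secreted SEAP was read by mixing supernatant 1:4 with Quanti-Blue, incubating 6 h at 37 °C and measuring absorbance at 620 nm. Values were blanked against water-treated wells.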

WT BMDMs = experiment: RNAseq of WT BMDMs; format: cell-based, mouse; settings: GM 8 mM, 24 h, n = 3
How it was run: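 BMDMs were differentiated 6 days from mouse bone marrow with GM-CSF or L929 supernatant at 800,000 cells/well, switched to serum-free IMDM and stimulated 24 h; MDP 0.4 mM was run alongside. Total RNA was extracted for RNAseq. Differentially expressed genes were called at p < 0.01 and logFC > 1 and plotted as mean heatmaps; n = 3.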

[5] = test system: NF-κB p65 and MAPK p38 phosphorylation in WT BMDMs; experiment: Immunoblot of p65 and p38 phosphorylation in WT BMDMs; format: cell-based, mouse; settings: GM 5 mM
How it was run: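 Bone-marrow macrophages from WT or Tlr4-/- C57BL/6J mice were stimulated directly with 5 mM test compound or 500 ng/mL LPS. Cells were lysed in Tris/SDS/Triton buffer with protease and phosphatase inhibitors plus 10 mM DTT and boiled, then run on SDS-PAGE and transferred to PVDF. Blots were probed with rabbit antibodies to total or phospho-p65, total or phospho-p38 and GAPDH (1:1000, 4 °C overnight), then HRP anti-rabbit (1:5000).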

[6] = GM abundance in mouse gut after intraperitoneal injection; format: in vivo; settings: mice, i.p. injection of GM; LC-MS

Chain of recombinant mTLR4 protein (Q9QUK6 26-638): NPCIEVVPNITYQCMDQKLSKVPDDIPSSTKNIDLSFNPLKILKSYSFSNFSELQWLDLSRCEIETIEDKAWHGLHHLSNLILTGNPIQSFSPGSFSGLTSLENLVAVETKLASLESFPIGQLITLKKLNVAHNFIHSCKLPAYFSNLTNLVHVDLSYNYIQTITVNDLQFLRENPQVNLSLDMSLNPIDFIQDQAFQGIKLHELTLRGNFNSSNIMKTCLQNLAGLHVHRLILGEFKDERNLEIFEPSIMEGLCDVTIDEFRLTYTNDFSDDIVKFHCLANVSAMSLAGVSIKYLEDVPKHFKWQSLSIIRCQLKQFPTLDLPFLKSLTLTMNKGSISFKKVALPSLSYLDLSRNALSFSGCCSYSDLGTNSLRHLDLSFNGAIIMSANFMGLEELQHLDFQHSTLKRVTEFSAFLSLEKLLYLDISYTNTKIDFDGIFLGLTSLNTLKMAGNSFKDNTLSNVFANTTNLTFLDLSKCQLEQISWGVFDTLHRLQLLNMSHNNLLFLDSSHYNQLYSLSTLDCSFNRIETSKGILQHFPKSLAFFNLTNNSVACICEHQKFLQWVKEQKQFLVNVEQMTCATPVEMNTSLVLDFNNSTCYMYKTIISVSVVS
Chain of mTLR2 (Q9QUN7 25-784): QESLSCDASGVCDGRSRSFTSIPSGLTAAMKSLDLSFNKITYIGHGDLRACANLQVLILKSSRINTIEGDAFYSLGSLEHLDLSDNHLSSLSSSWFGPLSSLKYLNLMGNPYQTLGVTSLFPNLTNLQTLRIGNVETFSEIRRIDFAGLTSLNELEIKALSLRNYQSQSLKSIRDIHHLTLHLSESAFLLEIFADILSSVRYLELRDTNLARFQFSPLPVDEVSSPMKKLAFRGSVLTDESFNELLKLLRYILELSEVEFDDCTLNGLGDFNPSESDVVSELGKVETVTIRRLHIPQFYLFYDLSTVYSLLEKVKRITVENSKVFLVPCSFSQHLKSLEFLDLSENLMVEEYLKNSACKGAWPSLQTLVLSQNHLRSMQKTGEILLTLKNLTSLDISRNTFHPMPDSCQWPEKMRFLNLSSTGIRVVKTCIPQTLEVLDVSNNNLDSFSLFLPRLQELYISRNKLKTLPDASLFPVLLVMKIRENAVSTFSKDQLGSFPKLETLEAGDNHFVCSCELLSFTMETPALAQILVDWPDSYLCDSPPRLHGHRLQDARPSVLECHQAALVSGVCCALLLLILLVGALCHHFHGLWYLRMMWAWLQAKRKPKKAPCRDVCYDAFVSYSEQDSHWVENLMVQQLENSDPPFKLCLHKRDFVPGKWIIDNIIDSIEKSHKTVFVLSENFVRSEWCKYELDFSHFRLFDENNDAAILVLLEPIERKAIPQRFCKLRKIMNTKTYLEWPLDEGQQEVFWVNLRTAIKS
Chain of mTLR4/mMD2 (wt / F119A) (Q9QUK6 26-835): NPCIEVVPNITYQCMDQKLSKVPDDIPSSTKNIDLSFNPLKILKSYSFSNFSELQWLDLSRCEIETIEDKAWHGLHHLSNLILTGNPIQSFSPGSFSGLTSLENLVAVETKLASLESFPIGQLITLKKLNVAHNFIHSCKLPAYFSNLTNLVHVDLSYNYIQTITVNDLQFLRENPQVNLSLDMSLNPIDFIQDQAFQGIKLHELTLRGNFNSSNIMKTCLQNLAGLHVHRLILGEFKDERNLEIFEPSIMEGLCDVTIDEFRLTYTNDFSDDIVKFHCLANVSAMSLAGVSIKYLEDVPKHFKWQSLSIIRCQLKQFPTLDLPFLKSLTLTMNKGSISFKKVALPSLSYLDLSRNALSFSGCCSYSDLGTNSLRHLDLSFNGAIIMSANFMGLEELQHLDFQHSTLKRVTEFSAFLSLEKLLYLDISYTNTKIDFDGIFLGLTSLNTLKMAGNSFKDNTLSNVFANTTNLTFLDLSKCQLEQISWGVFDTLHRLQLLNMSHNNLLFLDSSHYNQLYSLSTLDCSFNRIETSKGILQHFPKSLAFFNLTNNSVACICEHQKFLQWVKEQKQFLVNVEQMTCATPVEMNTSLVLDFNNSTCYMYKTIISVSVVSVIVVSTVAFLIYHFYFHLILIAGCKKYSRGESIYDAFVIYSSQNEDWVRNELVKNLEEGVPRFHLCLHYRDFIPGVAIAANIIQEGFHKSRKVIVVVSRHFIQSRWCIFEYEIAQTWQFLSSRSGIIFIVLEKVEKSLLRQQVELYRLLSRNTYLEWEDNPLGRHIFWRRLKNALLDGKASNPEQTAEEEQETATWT
Chain of mTLR4/mMD2 (wt / F119A) (Q9JHF9 19-160 F119A): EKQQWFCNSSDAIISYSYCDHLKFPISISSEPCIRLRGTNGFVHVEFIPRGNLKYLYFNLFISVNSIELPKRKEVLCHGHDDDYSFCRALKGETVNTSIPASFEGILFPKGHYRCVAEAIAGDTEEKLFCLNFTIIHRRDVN
Chain of mTLR4/mMD2 (wt / F126A) (Q9QUK6 26-835): as the sequence (Q9QUK6 26-835) above
Chain of mTLR4/mMD2 (wt / F126A) (Q9JHF9 19-160 F126A): as the sequence (Q9JHF9 19-160 F119A) above, with A101F, F108A counted along it
Chain of NOD1 (Q9Y239 whole entry): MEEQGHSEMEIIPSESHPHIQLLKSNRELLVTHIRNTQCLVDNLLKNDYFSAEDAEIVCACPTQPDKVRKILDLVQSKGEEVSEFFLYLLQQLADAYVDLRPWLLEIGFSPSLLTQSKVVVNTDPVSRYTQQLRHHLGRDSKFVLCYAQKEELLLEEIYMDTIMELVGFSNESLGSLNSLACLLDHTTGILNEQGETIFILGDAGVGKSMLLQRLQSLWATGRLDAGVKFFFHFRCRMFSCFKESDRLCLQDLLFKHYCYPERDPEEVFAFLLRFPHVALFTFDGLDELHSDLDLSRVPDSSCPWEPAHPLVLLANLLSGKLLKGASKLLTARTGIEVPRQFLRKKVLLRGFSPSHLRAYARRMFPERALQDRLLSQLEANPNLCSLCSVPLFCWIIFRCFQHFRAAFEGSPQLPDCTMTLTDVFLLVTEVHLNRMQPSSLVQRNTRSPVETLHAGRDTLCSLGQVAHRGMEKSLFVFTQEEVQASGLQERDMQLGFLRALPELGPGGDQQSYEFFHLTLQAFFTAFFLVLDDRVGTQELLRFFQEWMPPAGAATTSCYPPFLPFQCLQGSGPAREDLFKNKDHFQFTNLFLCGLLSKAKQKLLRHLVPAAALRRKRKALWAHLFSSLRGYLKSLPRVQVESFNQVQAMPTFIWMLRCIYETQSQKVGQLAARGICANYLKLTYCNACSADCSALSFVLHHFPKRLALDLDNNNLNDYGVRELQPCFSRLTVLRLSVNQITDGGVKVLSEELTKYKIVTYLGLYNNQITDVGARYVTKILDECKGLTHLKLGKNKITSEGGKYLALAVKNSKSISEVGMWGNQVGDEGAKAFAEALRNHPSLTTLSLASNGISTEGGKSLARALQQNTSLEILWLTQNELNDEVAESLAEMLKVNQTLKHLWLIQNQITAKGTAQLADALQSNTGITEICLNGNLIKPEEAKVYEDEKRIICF

CC(=O)N[C@H]1[C@H](O[C@H]2[C@H](O[C@H](C)C(=O)O)[C@@H](NC(C)=O)C(O)O[C@@H]2CO)O[C@H](CO)[C@@H](O)[C@@H]1O (stereo partly drawn) [GM, N-acetylglucosamine-β−1,4-N-acetylmuramic acid]
NOD2 activation in HEK-Blue reporter cells (in words) (NOD2): unable to activate NOD1/2
NOD1 activation in HEK-Blue reporter cells (in words) (NOD1): unable to activate NOD1/2
CD80/86 surface markers in cDC2 population of BMDCs (in words) [1]: upregulates CD80/86 surface marker expressions
IRF signaling in RAW-Dual WT cells (in words) [2]: dose-dependent activation of both NF-κB and IRF signaling
IRF signaling in RAW-Dual Tlr4-/- cells (in words) [3]: minimal activity
Competition of mTLR4 binding to GM-1-resin by excess free ligand [4]: dose-dependent decrease in the amount of mTLR4 bound to GM-1-resin
Effect of mutation mMD-2_F119 on NF-κB activity (in words) (mTLR4/mMD2 (wt / F119A)): did not significantly impair the activity of GM
Effect of mutation mMD-2_F126 on NF-κB activity (in words) (mTLR4/mMD2 (wt / F126A)): abrogated NF-κB activation
Activation of HEK-Blue mTLR2 reporter cells (in words) (mTLR2): does not activate
Cytokine and chemokine genes (Il12a/b, Il6, Il1a/b, Csf3, Ccl5, Cxcl1) by RNAseq, WT BMDMs (WT BMDMs): significantly upregulated
p65 and p38 phosphorylation in WT BMDMs [5]: mild increase in phosphorylation
Abundance in the mouse gut after intraperitoneal injection [6]: temporally increased its abundance in the mouse gut
